Measured values taken from ChEMBL document CHEMBL4145530, “Design, synthesis and pharmacological evaluation of N-benzyl-piperidinyl-aryl-acylhydrazone derivatives as donepezil hybrids: Discovery of novel multi-target anti-alzheimer prototype drug candidates” (Eur J Med Chem, 2018).

Assays:
[1] = molecular target: T1, Prostaglandin G/H synthase 1 (Ovis aries) (UniProt P05979); test: Inhibition of ovine COX1 at 10 uM using arachidonic acid as substrate preincubated for 120 mins followed by substrate addition measured for 5 secs by chemiluminescence assay relative to control
T1 sequence (whole entry): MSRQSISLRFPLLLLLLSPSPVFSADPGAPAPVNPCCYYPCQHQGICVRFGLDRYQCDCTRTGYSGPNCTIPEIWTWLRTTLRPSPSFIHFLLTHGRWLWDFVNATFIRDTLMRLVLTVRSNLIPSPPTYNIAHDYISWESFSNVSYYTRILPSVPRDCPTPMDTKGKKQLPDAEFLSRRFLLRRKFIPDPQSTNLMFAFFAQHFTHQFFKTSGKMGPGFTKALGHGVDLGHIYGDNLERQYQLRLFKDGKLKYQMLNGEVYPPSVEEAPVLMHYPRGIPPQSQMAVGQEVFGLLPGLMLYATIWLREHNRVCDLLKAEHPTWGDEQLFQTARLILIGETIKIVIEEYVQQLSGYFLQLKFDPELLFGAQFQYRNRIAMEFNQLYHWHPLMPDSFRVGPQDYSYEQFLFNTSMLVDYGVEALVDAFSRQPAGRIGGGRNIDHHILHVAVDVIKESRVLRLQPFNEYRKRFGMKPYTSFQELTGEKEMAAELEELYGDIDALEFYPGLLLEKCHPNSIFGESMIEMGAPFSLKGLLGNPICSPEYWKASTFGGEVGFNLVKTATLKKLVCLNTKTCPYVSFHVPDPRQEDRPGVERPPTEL
How it was run: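 COX-1 or COX-2 with heme was preincubated 120 min with compound (10 µM) in assay buffer. Arachidonic acid and a chemiluminescent substrate were then added at room temperature and peroxidative activity was read for 5 s; ibuprofen was the reference. Selectivity index was taken as the ratio of maximum COX-2 inhibition to COX-1 inhibition. Two independent experiments.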

[2] = molecular target: Acetylcholinesterase (Electrophorus electricus) (UniProt O42275); test: (§1) Inhibition of electric eel AChE using acetylthiocholine iodide as substrate preincubated for 10 mins followed by substrate addition by Ellman's method
[3] = molecular target: T2, Acetylcholinesterase (Electrophorus electricus, UniProt O42275); test: as §1
[4] = molecular target: Acetylcholinesterase (Electrophorus electricus) (UniProt O42275); test: Inhibition of electric eel AChE at 100 uM using acetylthiocholine iodide as substrate preincubated for 10 mins followed by substrate addition by Ellman's method relative to control
[5] = tested on: Mus musculus; test: Antinociceptive activity in carrageenan-induced Swiss mouse model of mechanical hyperalgesia assessed as mechanical hyperalgesic index pretreated orally for 1 hr followed by carrageenan challenge by Von Frey filament assay; assay type: functional
How it was run: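 Swiss mice were placed in wire-screen acrylic boxes 60 min before testing. Vehicle, compound or indomethacin was given orally 1 h before intraplantar carrageenan. Mechanical threshold was found by the von Frey up-and-down method, with at least 6 trials at 10 s intervals, raising filament mass until paw withdrawal. Results are given as threshold in grams; n=8.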

[6] = molecular target: T2, Acetylcholinesterase; test: Non-competitive inhibition of electric eel AChE using acetylthiocholine iodide as substrate preincubated for 10 mins followed by substrate addition by Ellman's method
How it was run: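 Substrate-competition kinetics with E. electricus AChE by Ellman's method: 10 min enzyme–DTNB–compound preincubation in 0.1 M phosphate, pH 7.4, then acetylthiocholine; A412 was read every 12 s for 5 min at rt. Three independent data sets, each in triplicate, were averaged and fitted to a simple noncompetitive model. That model was compared with mixed linear inhibition by AICc probability ratio.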

[7] = Selectivity ratio of IC50 for equine serum BuChE to IC50 for electric eel AChE
How it was run: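 Ellman kinetic assay with Electrophorus electricus AChE (acetylthiocholine) and equine serum BuChE (butyrylthiocholine iodide), […]. Enzyme was preincubated 10 min with DTNB and compound in 0.1 M sodium phosphate, pH 7.4 (final DMSO <0.2%), before substrate was added. A412 was read every 12 s for 5 min at rt to give maximum velocity. IC50 is the geometric mean of 2–3 curves, each 6 concentrations in triplicate. Selectivity is IC50 BuChE/IC50 AChE.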

[8] = molecular target: Cholinesterase (Equus caballus) (UniProt P81908); test: (§2) Inhibition of […] preincubated for 10 mins followed by substrate addition by Ellman's method
[9] = molecular target: Cholinesterase (Equus caballus, UniProt P81908); test: as §2
[10] = tested on: Mus musculus; test: Antinociceptive activity in formalin-induced Swiss mouse model of hyperalgesia assessed as time spent licking the injected paw in early phase at 100 mM/kg, po pretreated for 1 hr followed by formalin injection and measured up to 5 mins (reference value: 74 +/- 7.7 secs); assay type: functional
[11] = tested on: Mus musculus; test: Antinociceptive activity in formalin-induced Swiss mouse model of hyperalgesia assessed as time spent licking the injected paw in last phase at […], po pretreated for 1 hr followed by formalin injection and measured at 20 to 30 mins (reference value: 135.8 +/- 10.7 secs); assay type: functional
[12] = tested on: Mus musculus; test: Antinociceptive activity in formalin-induced Swiss mouse model of hyperalgesia assessed as time spent licking the injected paw in early phase at 39 mM/kg, po pretreated for 1 hr followed by formalin injection and measured up to 5 mins (reference value: 74 +/- 7.7 secs); assay type: functional
[13] = tested on: Mus musculus; test: Antinociceptive activity in formalin-induced Swiss mouse model of hyperalgesia assessed as time spent licking the injected paw in last phase at 39 mM/kg, po pretreated for 1 hr followed by formalin injection and measured at 20 to 30 mins (reference value: 135.8 +/- 10.7 secs); assay type: functional
[14] = tested on: Mus musculus; test: Anti-inflammatory activity in po dosed Swiss mouse assessed as reduction in carrageenan-induced paw edema pretreated for 1 hr followed by carrageenan injection and measured after 1 to 5 hrs by plethysmometric method; assay type: functional; details: read-out: ID50 (the source's name)
How it was run: (§3)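 Male Swiss mice (22–28 g) were fasted overnight and dosed orally with vehicle (2% DMSO in sterile saline), compound or indomethacin 1 h before intraplantar carrageenan. Groups (n=10) were matched on basal paw volume. Right hind paw volume was read by plethysmometer at 1, 3 and 5 h and expressed as change from basal.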

[15] = tested on: Mus musculus; test: Anti-inflammatory activity in Swiss mouse assessed as reduction in carrageenan-induced paw edema by measuring paw volume […] po pretreated for 1 hr followed by carrageenan injection and measured after 1 to 5 hrs by plethysmometric method (reference value: 67.73 +/- 4.2 uL); assay type: functional; how it was run: as §3
[16] = Cytotoxicity against human HepG2 cells assessed as cell viability at 20 to 40 uM after 6 hrs by trypan blue exclusion assay relative to control; assay type: cell-based; details: read-out: Activity
[17] = tested on: Mus musculus; test: Inhibition of serum COX2 level in Swiss mouse model of carragenan-induced paw edema at 100 mM/kg, po pretreated for 1 hr followed by carrageenan treatment measured after 3 hrs by ELISA; assay type: functional
How it was run: (§4)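 Swiss mice (n=8) received compound (100 mM/kg) or vehicle orally 1 h before intraplantar carrageenan; indomethacin was the positive control. Three hours later, blood was drawn from the heart under chloral hydrate anaesthesia and serum was collected. COX-1 and COX-2 protein was measured by sandwich ELISA read at 450 nm and expressed as percent COX level.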

[18] = tested on: Mus musculus; test: Inhibition of serum COX1 level in Swiss mouse model of carragenan-induced paw edema at 100 mM/kg, po pretreated for 1 hr followed by carrageenan treatment measured after 3 hrs by ELISA; assay type: functional; how it was run: as §4

T2 sequence (O42275 whole entry): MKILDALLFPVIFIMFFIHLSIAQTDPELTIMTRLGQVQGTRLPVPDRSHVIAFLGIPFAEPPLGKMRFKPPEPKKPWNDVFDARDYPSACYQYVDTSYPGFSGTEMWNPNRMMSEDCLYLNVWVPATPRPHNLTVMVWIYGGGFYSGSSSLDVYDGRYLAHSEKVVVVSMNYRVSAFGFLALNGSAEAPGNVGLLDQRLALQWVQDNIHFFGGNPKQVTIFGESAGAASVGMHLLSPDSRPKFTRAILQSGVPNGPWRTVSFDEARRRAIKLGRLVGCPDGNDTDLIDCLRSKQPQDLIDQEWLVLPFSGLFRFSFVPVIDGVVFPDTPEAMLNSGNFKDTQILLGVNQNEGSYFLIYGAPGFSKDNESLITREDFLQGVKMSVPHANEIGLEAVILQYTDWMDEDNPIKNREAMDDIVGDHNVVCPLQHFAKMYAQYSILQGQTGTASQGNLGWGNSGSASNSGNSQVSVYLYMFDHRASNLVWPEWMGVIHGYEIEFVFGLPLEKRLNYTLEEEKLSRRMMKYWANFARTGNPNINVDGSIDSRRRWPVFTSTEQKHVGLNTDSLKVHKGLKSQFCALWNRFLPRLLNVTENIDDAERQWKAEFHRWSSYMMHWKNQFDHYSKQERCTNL
Cholinesterase, sequence (P81908 whole entry): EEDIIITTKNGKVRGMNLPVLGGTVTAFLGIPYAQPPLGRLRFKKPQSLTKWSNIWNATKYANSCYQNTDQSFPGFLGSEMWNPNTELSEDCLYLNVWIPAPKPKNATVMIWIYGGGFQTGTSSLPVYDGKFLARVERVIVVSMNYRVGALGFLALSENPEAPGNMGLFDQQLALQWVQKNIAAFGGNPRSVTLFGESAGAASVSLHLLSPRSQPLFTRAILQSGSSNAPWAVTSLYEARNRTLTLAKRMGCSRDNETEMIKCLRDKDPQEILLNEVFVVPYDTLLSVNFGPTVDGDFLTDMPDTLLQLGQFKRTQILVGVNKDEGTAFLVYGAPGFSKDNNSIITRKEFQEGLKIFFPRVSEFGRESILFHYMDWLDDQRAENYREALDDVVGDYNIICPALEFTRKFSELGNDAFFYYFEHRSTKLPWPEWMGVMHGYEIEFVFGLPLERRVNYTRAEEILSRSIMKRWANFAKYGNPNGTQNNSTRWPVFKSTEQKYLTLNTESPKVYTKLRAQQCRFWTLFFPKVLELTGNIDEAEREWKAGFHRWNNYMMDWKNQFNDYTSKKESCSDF
Cholinesterase (Equus caballus), sequence (P81908 whole entry): as above
Acetylcholinesterase (Electrophorus electricus), sequence (O42275 24-633 limits assumed): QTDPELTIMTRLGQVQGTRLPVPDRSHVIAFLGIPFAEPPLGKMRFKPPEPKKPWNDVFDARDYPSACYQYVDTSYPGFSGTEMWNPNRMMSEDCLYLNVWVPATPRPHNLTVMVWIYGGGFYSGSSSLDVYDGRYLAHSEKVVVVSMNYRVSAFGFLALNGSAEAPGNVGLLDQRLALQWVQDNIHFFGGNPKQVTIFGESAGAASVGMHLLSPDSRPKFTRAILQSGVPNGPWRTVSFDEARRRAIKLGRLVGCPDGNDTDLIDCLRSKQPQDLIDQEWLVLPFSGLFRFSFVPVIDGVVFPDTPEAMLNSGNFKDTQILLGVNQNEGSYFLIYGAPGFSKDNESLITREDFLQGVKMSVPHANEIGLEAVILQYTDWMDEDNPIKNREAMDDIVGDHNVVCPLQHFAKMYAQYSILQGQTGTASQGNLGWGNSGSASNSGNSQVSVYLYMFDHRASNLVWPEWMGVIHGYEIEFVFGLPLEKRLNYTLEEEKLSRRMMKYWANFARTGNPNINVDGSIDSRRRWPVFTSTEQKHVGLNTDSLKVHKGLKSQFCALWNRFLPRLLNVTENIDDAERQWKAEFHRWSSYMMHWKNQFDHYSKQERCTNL

Work on `CC(C)Cc1ccc(C(C)C(=O)O)cc1` (stereo not drawn) yielded an inhibition [1] of 88%.
In the case of `O=C(N/N=C/c1ccc(N2CCCC2)cc1)c1ccc(CN2CCCC(O)C2)cc1` (stereo not drawn), the inhibition [2] is reported as “Dose-dependent effect”, the IC50 [3] is reported as 14.7 µM and the inhibition [4] is reported as > 60%. It also gave an Activity_index [5] of 206.4.
With `O=C(N/N=C/c1ccc(-n2ccnc2)cc1)c1ccc(CN2CCCC(O)C2)cc1` (stereo not drawn) the inhibition [2] was “Dose-dependent effect”, the IC50 [3] was 21.7 µM and the Ki [6] was 21.1 µM. The Ratio IC50 [7] was 1.8, the inhibition [4] was > 60% and the inhibition [8] was “Dose-dependent effect”. It also gave an IC50 [9] of 39.6 µM.
In the case of `O=C(N/N=C/c1ccccc1)c1ccc(CN2CCCC(O)C2)cc1` (stereo not drawn), the inhibition [2] is reported as “Dose-dependent effect”, the IC50 [3] is reported as 30 µM and the inhibition [4] is reported as > 60%.
For `CC(=O)OC1CCCN(Cc2ccc(C(=O)N/N=C/c3ccc(Br)cc3)cc2)C1` (stereo not drawn), the IC50 [3] was ≥ 100 µM and the Activity_index [5] was 206.9.
For `O=C(N/N=C/c1ccc(N2CCCCC2)cc1)c1ccc(CN2CCCC(O)C2)cc1` (stereo not drawn), the inhibition [2] was “Dose-dependent effect”, the IC50 [3] was 10.9 µM and the Ki [6] was 9.7 µM. For the same compound, the Ratio IC50 [7] was 5.3, the Time [10] was 19.63 s and the inhibition [4] was > 60%. For the same compound, the Activity_index [5] was 64.56, the Time [11] was 110 s and the inhibition [8] was “Dose-dependent effect”. It also gave an IC50 [9] of 58.1 µM.
`CN1CC[C@]23c4c5ccc(O)c4O[C@H]2[C@@H](O)C=C[C@H]3[C@H]1C5` [MORPHINE] showed a Time [12] of 7.5 s and a Time [13] of 3.375 s.
In the case of `O=C(N/N=C/c1ccc(N2CCOCC2)cc1)c1ccc(CN2CCCC(O)C2)cc1` (stereo not drawn), the IC50 [3] is reported as ≥ 100 µM, the ED50 [14] is reported as 2.67 µmol/kg and the Time [10] is reported as 62.75 s. For the same compound, the Activity_index [5] was 83.96, the Time [11] was 69.67 s and the Activity [15] was 21.43 µL.
For `COc1ccc(/C=N/NC(=O)c2ccc(CN3CCCC(O)C3)cc2)cc1` (stereo not drawn), the inhibition [2] was “Dose-dependent effect”, the IC50 [3] was 13.2 µM and the ED50 [14] was 68.3 µmol/kg. The Ki [6] was 11.5 µM, the Ratio IC50 [7] was 7 and the Time [10] was 13.29 s. The inhibition [4] was > 60%, the Activity_index [5] was 161.1 and the Time [11] was 15.86 s. For the same compound, the Activity [15] was 25.71 µL, the inhibition [8] was “Dose-dependent effect” and the IC50 [9] was 91.9 µM.
In the case of `CSc1ccc(/C=N/NC(=O)c2ccc(CN3CCCC(O)C3)cc2)cc1` (stereo not drawn), the inhibition [2] is reported as “Dose-dependent effect”, the IC50 [3] is reported as 10.4 µM and the Ki [6] is reported as 8.42 µM. The Ratio IC50 [7] was 5.7, the inhibition [4] was > 60% and the Activity_index [5] was 260.3. For the same compound, the inhibition [8] was “Dose-dependent effect” and the IC50 [9] was 59.3 µM.
In the case of `COc1cccc2c1C(=O)c1c(O)c3c(c(O)c1C2=O)C[C@@](O)(C(=O)CO)C[C@@H]3O[C@H]1C[C@H](N)[C@H](O)[C@H](C)O1` [DOXORUBICIN], the viability at 6 h, 40 µM [16] is reported as > 90%.
With `COc1ccc2c(c1)c(CC(=O)O)c(C)n2C(=O)c1ccc(Cl)cc1` [INDOMETHACIN] the “inhibition (INH)” value [17] was 40%, the ED50 [14] was 2.12 µmol/kg and the Time [10] was 65.43 s. The “inhibition (INH)” value [18] was 52%, the Activity_index [5] was 158.1 and the Time [11] was 22.75 s. For the same compound, the Activity [15] was 14.29 µL.
In the case of `Nc1ccc(/C=N/NC(=O)c2ccc(CN3CCCC(O)C3)cc2)cc1` (stereo not drawn), the inhibition [2] is reported as “Dose-dependent effect”, the IC50 [3] is reported as 21.5 µM and the inhibition [4] is reported as > 60%. It also gave an Activity_index [5] of 244.4.
In the case of `COc1cc2c(cc1OC)C(=O)C(CC1CCN(Cc3ccccc3)CC1)C2` (stereo not drawn) [DONEPEZIL], the viability at 6 h, 40 µM [16] is reported as > 90%.
With `CC(=O)OC1CCCN(Cc2ccc(C(=O)N/N=C/c3ccc(N)cc3)cc2)C1` (stereo not drawn) the IC50 [3] was ≥ 100 µM, the ED50 [14] was 4.2 µmol/kg and the Time [10] was 47.75 s. It also gave an Activity_index [5] of 146.1, a Time [11] of 69.75 s and an Activity [15] of 11.43 µL.
In the case of `O=C(N/N=C/c1ccc([N+](=O)[O-])cc1)c1ccc(CN2CCCC(O)C2)cc1` (stereo not drawn), the inhibition [2] is reported as “Dose-dependent effect”, the IC50 [3] is reported as 2.71 µM and the Ki [6] is reported as 2.45 µM. The Ratio IC50 [7] was 12.5, the inhibition [4] was > 60% and the Activity_index [5] was 320.1. The inhibition [8] was “Dose-dependent effect” and the IC50 [9] was 33.9 µM.
With `CC(=O)Oc1ccc(/C=N/NC(=O)c2ccc(CN3CCCC(OC(C)=O)C3)cc2)cc1` (stereo not drawn) the IC50 [3] was ≥ 100 µM and the Activity_index [5] was 353.1.
For `O=C(N/N=C/c1ccc(Br)cc1)c1ccc(CN2CCCC(O)C2)cc1` (stereo not drawn), the inhibition [2] was “Dose-dependent effect”, the IC50 [3] was 11.9 µM and the inhibition [4] was > 60%. The Activity_index [5] was 235.8.
